A short description of data set [1]: Cytotoxicity / cell survival in Raw264.7 cells. Conditions: mouse.
Data set [2] concerns NO production by LPS-stimulated RAW264.7 murine macrophages. The experiment in a line: Inhibition of NO production by LPS-stimulated murine macrophages. It is filed as cell-based. The following applies: Mus musculus.
Data set [3] deals with E. coli JB525. Nature of the data set: QS inhibition: GFP production in E. coli JB525. In kind it is cell-based, Escherichia coli.
Data set [4] deals with V. harveyi BB120. The experiment in a line: microbe, parasite or virus in culture. In kind it is cell-based, Vibrio harveyi.
Another data set relates to Raw264.7 cells. The experiment in a line: Cytotoxicity / cell survival in Raw264.7 cells. The following applies: for IC50: read-out: Cytotoxicity in Raw264.7 cells (IC50), Raw264.7 cells.
The test system of another data set is TNF-α. The experiment in a line: qRT-PCR transcript level in LPS-stimulated RAW 264.7 cells: TNF-α. Conditions: after 6 h of treatment. It is filed as cell-based, murine. The method in brief:
(§1)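 Murine RAW264.7 macrophages were LPS-stimulated and treated with the test compound for 6 h, alongside untreated LPS-stimulated cells. RNA was isolated and reverse-transcribed to cDNA. Transcripts of TNF-α, IL-1β, IL-6 and iNOS were quantified by qRT-PCR and expressed as fold change versus untreated cells. Three replicates were run, reported as mean ± standard deviation, with Student's t-test (p < 0.05).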
A general note: In qPCR the cycle at which signal appears reflects the starting amount.

For another data set, the system named is IL-1β. The experiment in a line: qRT-PCR transcript level in LPS-stimulated RAW 264.7 cells: IL-1β. It is filed as cell-based, murine. Conditions: after 6 h of treatment. The method in brief:
as §1

Data set [5] has as its system E. coli JB525. The experiment in a line: Growth inhibitory. It is filed as cell-based, Escherichia coli.
The subject of a further data set is iNOS. The experiment in a line: qRT-PCR transcript level in LPS-stimulated RAW 264.7 cells: iNOS. In kind it is cell-based, murine. The following applies: after 6 h of treatment. The method, boiled down: as §1
The test system of the next data set is IL-6. Nature of the data set: qRT-PCR transcript level in LPS-stimulated RAW 264.7 cells: IL-6. It is filed as cell-based, murine. The following applies: after 6 h of treatment. The method, boiled down: as §1
Data set [6] concerns V. harveyi BB120. Nature of the data set: Growth inhibitory. In kind it is cell-based, Vibrio harveyi.
Setting [7] is: RAW264.7, read-out: NO inhibition (IC50), dash with footnote b.
Setting [8] is: Escherichia coli, read-out: QS inhibition (IC50) E. coli, dash with footnote d.
Setting [9] is: Vibrio harveyi, read-out: QS inhibition (IC50) V. harveyi, dash with footnote d.
The mark [10] stands for this setting: read-out: QS inhibition (IC50) E. coli, inhibition of GFP production, E. coli JB525, OHHL autoinducer.
[11] abbreviates: read-out: QS inhibition (IC50) V. harveyi, inhibition of bioluminescence, V. harveyi BB120.
The mark [12] stands for this setting: RAW264.7, read-out: NO inhibition (IC50 ± SD).
[13] abbreviates: Escherichia coli, read-out: QS inhibition (IC50) E. coli.
Setting [14] is: Vibrio harveyi, read-out: QS inhibition (IC50) V. harveyi.

Experimental findings from PMC3361693 (Chemistry & biology, 2012) are described below.

≈ marks a conversion by molar mass, not a printed value. Like-named read-outs stand apart in the source and are kept apart here.

Usually IC50 stands for the concentration that inhibits the measured activity by half. With `O=C1OCCC1O` (racemic) [Compound 6, (R/S)-2-hydroxy-γ-butyrolactone], the IC50 was more than 98 µM in data set [1], more than 30 µg/mL in data set [2] (setting [7]), more than 125 µg/mL in the data set on E. coli JB525 [3] (setting [8]) and more than 125 µg/mL in the data set with V. harveyi BB120 [4] (setting [9]).
Take `O=C(/C=C/CCl)O[C@@H]1COC(=O)C1` [Compound 1, Honaucin A]: in the data set on Raw264.7 cells (RAW264.7 cells, cytotoxicity IC50 vs NO inhibition IC50), the “therapeutic window between NO inhibitory effect and cytotoxicity” value is listed as “greater than ten-fold”. Besides, the IC50 was more than 49 µM in the data set on Raw264.7 cells, 38.5 µM in the data set with E. coli JB525 [3] (setting [10]) and 5.6 µM with V. harveyi BB120 [4] (setting [11]). In addition, the “reduction in transcripts of TNF-α” value in the data set on TNF-α is listed as −9.3 fold. In the data set on IL-1β, the “reduction in transcripts of IL-1β” value was −154.6 fold. Further, the “growth inhibitory effects: none observed up to concentration” value (“growth inhibitory effects” for short) in the data set with E. coli JB525 [5] and with V. harveyi BB120 [6] was more than 610 µM in each case. Moreover, the “reduction in transcripts of iNOS” value in the data set on iNOS was −11.8 fold. Further, the “reduction in transcripts of IL-6” value with IL-6 is reported as −19.0 fold.
As for `CCOC(=O)C[C@H](O)COC(=O)/C=C/CCl` [Compound 2, Honaucin B], the IC50 in the data set on Raw264.7 cells came out at 16 µM; in the data set on E. coli JB525 [3] (setting [10]) it was 908 µM; with V. harveyi BB120 [4] (setting [11]) it was 17.6 µM. For the same molecule, the “growth inhibitory effects” value in the data set with E. coli JB525 [5] and in the data set with V. harveyi BB120 [6] was more than 458 µM in each case.
With `COC(=O)C[C@H](O)COC(=O)/C=C/CCl` [Compound 3, Honaucin C], the results for the IC50 in the data set with Raw264.7 cells, in the data set on E. coli JB525 [3] (setting [10]) and in the data set with V. harveyi BB120 [4] (setting [11]) were 30 µM, 576 µM and 14.6 µM, respectively. Besides, the “growth inhibitory effects” value in the data set on E. coli JB525 [5] and with V. harveyi BB120 [6] was more than 483 µM each time.
In the case of `O=C1C[C@H](O)CO1` [Compound 4, (S)-3-hydroxy-γ-butyrolactone], the IC50 in [1] is more than 98 µM; with E. coli JB525 [3] (setting [8]), more than 125 µg/mL; in the data set with V. harveyi BB120 [4] (setting [9]), more than 125 µg/mL.
Consider `O=C1C[C@@H](O)CO1` [Compound 5, (R)-3-hydroxy-γ-butyrolactone], for which the IC50 was more than 98 µM in data set [1], more than 125 µg/mL in the data set with E. coli JB525 [3] (setting [8]) and more than 125 µg/mL in the data set on V. harveyi BB120 [4] (setting [9]).
On to `O=C(O)/C=C/CCl` [Compound 7, 4-chlorocrotonic acid], for which the IC50 in [1] (RAW264.7 macrophage cells) was 80 µM; in [2] (setting [12]) it was 28 ± 4.3 µM; in the data set on E. coli JB525 [3] (setting [13]), 152 µM; in the data set on V. harveyi BB120 [4] (setting [14]) it was 72.5 µM.
Take `C/C=C/C(=O)O` [Compound 9, crotonic acid]: the IC50 was more than 116 µM in data set [1] (RAW264.7 macrophage cells); more than 30 µg/mL in data set [2] (setting [7]); more than 116 µM in data set [2] (setting [12]); more than 125 µg/mL in the data set with E. coli JB525 [3] (setting [8]); more than 125 µg/mL in the data set with V. harveyi BB120 [4] (setting [9]).
For the molecule `O=C(O)/C=C/CF` [Compound 13, 4-fluorocrotonic acid], the IC50 in data set [1] is more than 288 µM; in data set [2] (setting [12]) it was 11.6 ± 4.3 µM; with E. coli JB525 [3] (setting [13]), more than 304 µM; in the data set with V. harveyi BB120 [4] (setting [14]) it was 167 µM.
As to `O=C(O)/C=C/CBr` [Compound 14, 4-bromocrotonic acid], the IC50 in data set [1] (RAW264.7 macrophage cells) was determined as 35 µM; in data set [2] (setting [12]), 3.5 ± 0.5 µM; in the data set on V. harveyi BB120 [4] (setting [14]), 10.5 µM. For the same molecule, in the data set with E. coli JB525 [5], the “MIC (antibiotic effect)” value came out at 188 µM (≈ 31 µg/mL).
In the case of `O=C(O)/C=C/CI` [Compound 15, 4-iodocrotonic acid], the figures for the IC50 (in data set [1] (RAW264.7 macrophage cells); in [2] (setting [12]); with V. harveyi BB120 [4] (setting [14])) were 10 µM, 1.2 ± 0.2 µM and 1.2 µM, respectively. Further, the “MIC (antibiotic effect)” value with E. coli JB525 [5] worked out at 18 µM (≈ 3.82 µg/mL). The “growth inhibitory effects” value in the data set with V. harveyi BB120 [6] is more than 32 µM.
As to `O=C(/C=C/CCl)O[C@H]1COC(=O)C1` [Compound 17, epi-honaucin A], the figures for the IC50 in the data set on Raw264.7 cells, in the data set on E. coli JB525 [3] (setting [10]) and with V. harveyi BB120 [4] (setting [11]) were more than 49 µM, 260 µM and 22.1 µM, respectively.
